Measured values published in ChEMBL document CHEMBL1124248, “Preparation and antischistosomal and antitumor activity of hycanthone and some of its congeners. Evidence for the mode of action of hycanthone” (1988).
Several values for one entry are separate records, joined by “and”; a condition that tells them apart may be missing. Identical values can stand only once.

Key:
Assay type in all cases: functional
Mus musculus [1] = experiment: In vivo antitumor activity against p-388 lymphocytic leukemia in mice at 3.12 mg/kg
Outline: (§1)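 Murine P388 lymphocytic leukemia model tested by the National Cancer Institute. Compound given once daily for 9 days; activity expressed as T/C.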

Mus musculus [2] = experiment: In vivo antitumor activity against p-388 lymphocytic leukemia in mice at 1.50 mg/kg; details: dose 1.5 mg/kg; outline: as §1
Schistosoma mansoni [3] = experiment: Incorporation of 1.1 M *10e6 [3H]uridine in hycanthone(HC) resistant Schistosoma mansoni
Outline: (§2)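 Adult HC-resistant S. mansoni were treated in vitro, and [3H]uridine incorporation by the worms was measured. Values are % of control. Concentrations are given in M × 10^6.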

Schistosoma mansoni [4] = experiment: Incorporation of 1.1 M *10e6 [3H]uridine in hycanthone(HC) sensitive Schistosoma mansoni
Schistosoma mansoni [5] = experiment: Incorporation of 5.5 M*10e6 [3H]uridine in hycanthone(HC) resistant Schistosoma mansoni; outline: as §2
Schistosoma mansoni [6] = experiment: Incorporation of 5.5 M*10e6 [3H]uridine in hycanthone(HC) sensitive Schistosoma mansoni
Schistosoma mansoni [7] = experiment: Day 50% survival of worms in culture of HC sensitive Schistosoma mansoni
Mus musculus [8] = experiment: In vivo antitumor activity against p-388 lymphocytic leukemia in mice at 6.25 mg/kg; outline: as §1
Schistosoma mansoni [9] = experiment: Incorporation of 0.9 M *10e6 [3H]uridine in hycanthone(HC) resistant Schistosoma mansoni; outline: as §2
Schistosoma mansoni [10] = experiment: Incorporation of 0.9 M *10e6 [3H]uridine in hycanthone(HC) sensitive Schistosoma mansoni
Schistosoma mansoni [11] = experiment: Incorporation of 4.5 M*10e6 [3H]uridine in hycanthone(HC) sensitive Schistosoma mansoni
Schistosoma mansoni [12] = experiment: Incorporation of 4.5M*10e6 [3H]uridine in hycanthone(HC) resistant Schistosoma mansoni; outline: as §2
Schistosoma mansoni [13] = experiment: Day 50% survival of worms in culture of HC resistant Schistosoma mansoni
Outline: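 Adult HC-resistant S. mansoni were exposed in vitro and kept in culture. The value is the day by which 50% of worms were dead. Cultures were ended at different times in different experiments. Concentrations are given in M × 10^6.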

Schistosoma mansoni [14] = experiment: Incorporation of 1 M *10e6 [3H]uridine in hycanthone(HC) resistant Schistosoma mansoni; outline: as §2
Schistosoma mansoni [15] = experiment: Incorporation of 5M*10e6 [3H]uridine in hycanthone(HC) resistant Schistosoma mansoni; outline: as §2
Schistosoma mansoni [16] = experiment: Incorporation of 5M*10e6 [3H]uridine in hycanthone(HC) sensitive Schistosoma mansoni
Schistosoma mansoni [17] = experiment: Incorporation of 1 M *10e6 [3H]uridine in hycanthone(HC) sensitive Schistosoma mansoni
Mus musculus [18] = experiment: In vivo antitumor activity against p-388 lymphocytic leukemia in mice at 50 mg/kg; outline: as §1
Mus musculus [19] = experiment: In vivo antitumor activity against p-388 lymphocytic leukemia in mice at 6.25 mg/kg (Duplicate value); outline: as §1
Mus musculus [20] = experiment: In vivo antitumor activity against p-388 lymphocytic leukemia in mice at 12.5 mg/kg (Duplicate value); outline: as §1
Mus musculus [21] = experiment: In vivo antitumor activity against p-388 lymphocytic leukemia in mice at 25 mg/kg (Duplicate value); outline: as §1
Schistosoma mansoni [22] = experiment: Incorporation of 1.3 M *10e6 [3H]uridine in hycanthone(HC) sensitive Schistosoma mansoni
Schistosoma mansoni [23] = experiment: Incorporation of 1.3 [3H]uridine in hycanthone(HC) resistant Schistosoma mansoni; outline: as §2
Schistosoma mansoni [24] = experiment: Incorporation of 6.3 M*10e6 [3H]uridine in hycanthone(HC) sensitive Schistosoma mansoni
Mus musculus [25] = experiment: In vivo antitumor activity against p-388 lymphocytic leukemia in mice at 1.5 mg/kg; outline: as §1
Mus musculus [26] = experiment: In vivo antitumor activity against p-388 lymphocytic leukemia in mice at 12.5 mg/kg; outline: as §1

`CCCNC(=O)OCc1ccc(NCCN(CC)CC)c2c(=O)c3ccccc3sc12` showed a T/C (Mus musculus [1]) of 117%, a T/C (Mus musculus [2]) of 99% and a Control (Schistosoma mansoni [3]) of 100%. For the same compound, the Control (Schistosoma mansoni [4]) was 40%, the Control (Schistosoma mansoni [5]) was 56% and the Control (Schistosoma mansoni [6]) was 22%. For the same compound, the Effect (Schistosoma mansoni [7]) was >12 days and 10 days and the T/C (Mus musculus [8]) was 134%.

`CCN(CC)CCNc1ccc(COC(=O)c2cc([N+](=O)[O-])cc([N+](=O)[O-])c2)c2sc3ccccc3c(=O)c12` showed a Control (Schistosoma mansoni [9]) of 95%, a Control (Schistosoma mansoni [10]) of 50% and a Control (Schistosoma mansoni [11]) of 0%. The Control (Schistosoma mansoni [12]) was 105%, the Effect (Schistosoma mansoni [13]) was over 17 days and the Effect (Schistosoma mansoni [7]) was 7 days.

In the case of `CCN(CC)CCNc1ccc(COC(=O)Nc2ccccc2)c2sc3ccccc3c(=O)c12`, the Control (Schistosoma mansoni [14]) is reported as 33%, the Control (Schistosoma mansoni [15]) is reported as 32% and the Control (Schistosoma mansoni [16]) is reported as 7%. For the same compound, the Effect (Schistosoma mansoni [13]) was 12 days, the Effect (Schistosoma mansoni [7]) was 8 days and the T/C (Mus musculus [8]) was 111%. The Control (Schistosoma mansoni [17]) was 18%.

`CCN(CC)CCNc1ccc(COC(C)=O)c2sc3ccccc3c(=O)c12` was tested, and the T/C (Mus musculus [18]) was 118%, the T/C (Mus musculus [19]) was 123% and the T/C (Mus musculus [20]) was 129%. The T/C (Mus musculus [21]) was 125%, the Control (Schistosoma mansoni [22]) was 13% and the Control (Schistosoma mansoni [23]) was 19%. For the same compound, the Control (Schistosoma mansoni [24]) was 4%, the Effect (Schistosoma mansoni [13]) was >15 days and 7 days and the Effect (Schistosoma mansoni [7]) was 7 days.

Compound `CNC(=O)OCc1ccc(NCCN(C)C)c2c(=O)c3cc(O)ccc3sc12` has a T/C (Mus musculus [1]) of 130, a T/C (Mus musculus [25]) of 134 and a T/C (Mus musculus [26]) of 112. For the same compound, the T/C (Mus musculus [8]) was 127.
